# This is a sample that favours compounds with a hit; in the whole collection about 6.6% have one here.
# tolC growth inh = growth inhibitors of E. coli tolC mutant, primary screen, strain BW25113 ΔtolC::kan, 384-well | 65,000 tested, 2.2% active | growth inhibition, % at 10 µM (by protocol) | OD615;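 active means growth inhibition at or above a cutoff equal to the mean over every tested compound plus 3 SD, cut at about 60% in these data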;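 further: growth measured after 20 h incubation at 37 °C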
#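 System: E. coli ΔtolC::kan strain BW25113; Buffer or medium: LB broth supplemented with 50 µg/mL kanamycin; Compound: 10 µM final, single dose; Incubation: bacterial growth with compound for 20 h at 37 °C; Signal: A615 absorbance measurement; Evaluation: growth inhibition in percent.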
# PostGolgi yeast = phenotypic screen on post-Golgi transport, primary screen | post-Golgi transport phenotypic cell assay | inhibition, % at 10 µM | 98,000 tested, 0.9% active;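 further: yeast cells grown in 1536-well plates; yeast grown about 18 h at 30C before absorbance read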
# E coli WT exp = growth inhibitors of wild-type E. coli, primary screen, strain BW25113, expanded library, OD600 | growth inhibition, % at 100 µM | OD600 absorbance | 98,000 tested, 0.15% active | AID 710, 2007;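 active means growth inhibition above about 50% at one test dose, limit read from the data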;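 further: growth measured after 20 h incubation at 37 °C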
# PostGolgi ctrl = growth inhibition of yeast control strain, primary screen, counter-screen for post-Golgi transport modulator project | efflux-deficient yeast background strain, growth absorbance A615, 16 h | 98,000 tested, 5% active | inhibition, % at 10 µM
# Her2 expr inh = inhibitors of Her2 protein expression, primary screen, SKBR-3 cells, AlphaScreen, 66K library. Receptor tyrosine-protein kinase erbB-2 (Homo sapiens), P04626. SKBR-3 HER2 protein level, 18-24 h; stronger effect = lower value. HER2 level % of control, % at 10 µM. 65,000 tested, 0.69% active;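 active means HER2 level under 5% of the carrier-only control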;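 further: 100% = DMSO carrier and 0% = 500 nM PU-H71 HSP90 inhibitor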
# Target sequence (P04626 whole entry, looked up): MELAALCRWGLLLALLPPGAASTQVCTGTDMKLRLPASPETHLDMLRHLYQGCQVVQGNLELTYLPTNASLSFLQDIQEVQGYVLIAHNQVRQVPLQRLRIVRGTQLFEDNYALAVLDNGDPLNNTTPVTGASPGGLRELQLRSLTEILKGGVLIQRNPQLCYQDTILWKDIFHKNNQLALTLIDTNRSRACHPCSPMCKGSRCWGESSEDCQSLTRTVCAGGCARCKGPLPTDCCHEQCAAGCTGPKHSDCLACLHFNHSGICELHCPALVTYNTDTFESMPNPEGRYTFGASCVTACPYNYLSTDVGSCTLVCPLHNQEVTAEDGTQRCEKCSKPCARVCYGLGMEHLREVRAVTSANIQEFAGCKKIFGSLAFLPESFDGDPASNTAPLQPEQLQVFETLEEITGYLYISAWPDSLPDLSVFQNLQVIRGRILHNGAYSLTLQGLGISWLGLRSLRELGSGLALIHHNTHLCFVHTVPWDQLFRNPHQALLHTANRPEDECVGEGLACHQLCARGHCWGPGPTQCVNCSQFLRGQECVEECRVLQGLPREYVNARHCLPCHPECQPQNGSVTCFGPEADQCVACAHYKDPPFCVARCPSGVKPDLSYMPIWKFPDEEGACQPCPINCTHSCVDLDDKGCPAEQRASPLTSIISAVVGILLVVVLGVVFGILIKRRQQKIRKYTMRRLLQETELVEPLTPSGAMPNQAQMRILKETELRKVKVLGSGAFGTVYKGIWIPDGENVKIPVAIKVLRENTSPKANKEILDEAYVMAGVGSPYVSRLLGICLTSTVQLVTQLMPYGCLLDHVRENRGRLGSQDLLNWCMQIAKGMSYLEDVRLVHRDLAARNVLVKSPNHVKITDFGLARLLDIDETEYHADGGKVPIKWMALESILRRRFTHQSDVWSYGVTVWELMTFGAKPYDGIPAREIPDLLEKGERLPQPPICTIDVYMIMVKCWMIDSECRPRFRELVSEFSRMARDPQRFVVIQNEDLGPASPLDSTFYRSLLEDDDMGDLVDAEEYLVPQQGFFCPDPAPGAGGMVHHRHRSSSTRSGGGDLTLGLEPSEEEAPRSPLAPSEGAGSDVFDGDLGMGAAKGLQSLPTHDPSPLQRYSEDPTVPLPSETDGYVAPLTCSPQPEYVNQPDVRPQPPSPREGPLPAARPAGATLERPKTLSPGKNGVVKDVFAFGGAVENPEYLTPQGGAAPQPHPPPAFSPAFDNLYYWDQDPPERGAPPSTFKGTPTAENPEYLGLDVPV
# * marks the source's active call; other numbers are inactive results; · = not tested or not shown. Unless noted, no stated cut-off is given here; in the data, active means inhibition above about 30%; inactive means the rest.
SMILES,tolC growth inh,PostGolgi yeast,E coli WT exp,PostGolgi ctrl,Her2 expr inh
COCCOC(=O)c1c(N)n(Cc2ccco2)c2nc3ccccc3nc12,13,·,·,·,121
N#Cc1c(/N=C/c2c(O)n(Cc3ccco3)c(=O)[nH]c2=O)sc2c1CCCC2,-6,-6,8,-3,107
CC1=[N+]([O-])C2(N)CCc3nonc3C2(O)C1 (centres undefined),-19,-5,5,20,123
CCN1CC=C(c2c[nH]c3ccccc23)CC1,-14,12,-4,-3,121
CCOc1ccc(-n2c(CC)nc3ccccc3c2=O)cc1,-4,7,3,31*,108
NC1=Nc2ccccc2Oc2ccccc21,·,-3,28,0,·
CCOC(=O)C(C)(CC)NC(=O)CSP(=S)(OCC)OCC (centres undefined),·,-2,-6,-4,·
O=P(O)(O)Cc1ccccc1OP(=O)(c1ccccc1)c1ccccc1,-13,-8,-2,3,70
CC(C)(C)n1c(O)c(C=Nc2ccc3c(c2)CCC3)c(=O)[nH]c1=O,82*,1,-2,45*,69
CCn1c(O)c(C=NCCc2c[nH]c3ccccc23)c(=O)[nH]c1=O,-1,1,4,9,97
CCn1nc(-c2ccccc2)nc2c(=O)n(C)c(=O)nc1-2,100*,106*,24,102*,-14*
CC(C)OC(=O)c1c(N)n(Cc2ccco2)c2nc3ccccc3nc12,8,9,8,35*,105
Cc1ccc2nc3c(cc2c1)CC1(C(=O)N(C)C(=O)N(C)C1=O)C1CCCCN31 (centres undefined),-5,-4,1,2,107
COc1ccccc1OCC(=O)Nc1ccc(Cl)cc1C(=O)c1ccccc1,·,-2,-18,40*,·
Cc1ccc2nc3c(cc2c1)CC1(C(=O)N(C)C(=O)N(C)C1=O)C1COCCN31 (centres undefined),5,-3,6,32*,126
C[C@H]1CCC[C@@H](O)CCC/C=C/c2cc(O)cc(O)c2C(=O)O1,26,-3,2,8,-14*
CC(=NCCCO)c1c(O)n(Cc2ccccc2)c(=O)[nH]c1=O,-13,·,·,·,78
CC(C)CNC(=O)c1c(N)n(Cc2ccco2)c2nc3ccccc3nc12,·,3,-10,55*,·
Cc1cccc(-n2c(O)c(C=NCCCN3CCOCC3)c(=O)[nH]c2=O)c1C,-6,13,-8,-2,152
O=c1[nH]c(=O)n(CCC2=CCCCC2)c(O)c1C=Nc1cccc(F)c1,·,2,-2,11,·
COC(=O)CC1(CC(=O)OC)C(=O)NC(=O)NC1=O,-13,-1,-3,0,106
CCCC1=C(C(=O)OCC)C2(C(=O)Nc3ccccc32)C(C#N)=C(N)O1 (centres undefined),4,-10,4,-3,105
N#CC1=C(N)Oc2c(c(=O)oc3ccccc23)C1c1cccnc1 (centres undefined),1,2,6,10,135
CCCCn1c(=O)c(C(=O)Nc2ccccc2S(N)(=O)=O)c(O)c2ccccc21,98*,12,-4,25,34
CCOC(=O)c1c(-c2ccc(OC)cc2)oc2ccc(OC(=O)N(C)C)cc12,68*,-4,-12,20,63
SMILES,tolC growth inh,PostGolgi yeast,E coli WT exp,PostGolgi ctrl,Her2 expr inh
O=C1C2CCN(CC2)C1Cc1ccccc1O (centres undefined),·,2,-3,0,·
CCOC(=O)c1cc2c(cn1)[nH]c1ccccc12,10,·,·,·,94
CCCCCCCSc1cc(OC)c(CCN(C)C)cc1OC,·,4,67*,84*,·
CCCCCCN=C(C)c1c(O)n(Cc2ccccc2)c(=O)[nH]c1=O,·,0,-9,35*,·
CCCCCCn1c(=O)c(C(=O)Nc2ccncc2)c(O)c2ccccc21,27,·,·,·,35
O=C(Nc1ccc(Cl)cc1C(=O)c1ccccc1)c1ccccc1,·,5,-13,13,·
CCCCn1c(O)c(C(C)=Nc2ccc(OCC)cc2)c(=O)[nH]c1=O,25,52*,0,26,118
O=C(COc1ccc(Cl)cc1Cl)N1CCN(C/C=C/c2ccccc2)CC1,·,104*,4,66*,·
CCCCc1nc2ccccc2c(=O)n1-c1ccc(O)cc1,-2,1,5,-1,105
C[C@H]1CCC[C@H](O)CCCCCc2cc(O)cc(O)c2C(=O)O1,12,0,-1,5,-10*
CCN(CC)c1ccc(CN2CC=C(c3ccc(F)cc3)CC2)cc1,·,60*,17,22,·
CCCC1COC(Cn2cncn2)(c2ccc(Cl)cc2Cl)O1 (centres undefined),·,85*,7,96*,·
O=C1C2CCN(CC2)C1Cc1ccc(OCCOc2ccccc2)cc1 (centres undefined),-5,1,4,43*,106
Cc1ccc2cccc(OC(=O)N3CCCC3)c2n1,-7,1,8,4,93
Cc1oc2ccc(OC(=O)N(C)C)cc2c1C(=O)OC(C)C,22,4,2,27,131
O=C(Oc1c(Cl)cc(Cl)c2ccccc12)N1CCCCC1,·,-5,0,37*,·
CCCCn1c(O)c(C(C)=Nc2cccc(C(=O)O)c2)c(=O)[nH]c1=O,-22,2,0,3,68
Cc1nn(-c2ccccc2)c(Cl)c1C1C(C#N)=C(N)Oc2c1c(=O)oc1ccccc21 (centres undefined),68*,6,-19,31*,96
COC(=O)C(O)(c1ccc(NC(=S)NC(=O)c2ccccc2)cc1)C(F)(F)F (centres undefined),·,4,10,33*,·

# Assay outcomes from PubChem.
